Screening results deposited in PubChem BioAssay by Sanford-Burnham Center for Chemical Genomics.
A selection: hits, their analogues and other compounds. The true share with any hit is near 3.1%.
SENP8 block-1: inhibitors of human SENP8 protease; Q96LD8; inhibition, % at 10 µM; purified SENP8, Z-RLRGG-aminoluciferin cleavage, luminescence; AID 2540; 330,000 compounds, 1.2% hits; in the data active = inhibition above about 50%
SENP7 block: blocks the human protease SENP7; Q9BQF6; recombinant SENP7, Z-RLRGG-aminoluciferin luminescence, 40 min; inhibition, % at 5 µM; 330,000 compounds, 1.5% hits; AID 434973;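 active = inhibition above about 50% at the single test dose, limit read from the data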;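 also: plate controls were DMSO with enzyme for no effect and no enzyme buffer wells for full effect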
Target sequence (Q9BQF6 706-1050 limits assumed): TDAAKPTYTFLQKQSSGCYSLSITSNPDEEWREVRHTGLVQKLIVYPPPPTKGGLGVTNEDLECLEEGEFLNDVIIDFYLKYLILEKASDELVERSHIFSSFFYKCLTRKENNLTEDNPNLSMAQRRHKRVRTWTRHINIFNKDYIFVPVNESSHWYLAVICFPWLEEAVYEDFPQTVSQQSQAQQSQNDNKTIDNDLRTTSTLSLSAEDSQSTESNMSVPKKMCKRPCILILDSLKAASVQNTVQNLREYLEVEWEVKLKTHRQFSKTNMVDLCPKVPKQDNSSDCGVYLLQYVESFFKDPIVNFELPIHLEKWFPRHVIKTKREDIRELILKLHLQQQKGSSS
SENP8 block-2: SENP8 (human) protease inhibition; Q96LD8; recombinant SENP8, Nedd8 substrate fluorescence; inhibition, % at 20 µM; 360,000 compounds, 0.64% hits; in the data active = inhibition mostly above about 40%, no sharp cut-off; inactive = mostly below about 27%
SENP6 block: inhibitors of human SENP6 protease; Q9GZR1; Recombinant SENP6 catalytic domain, aminoluciferin luminescence; inhibition, % at 10 µM; 330,000 compounds, 1.8% hits;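 active = inhibition above about 50% at the single tested dose, limit read from the data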;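 also: plate controls were DMSO wells with enzyme for no effect and DMSO wells lacking enzyme for full effect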
UBC13 polyUb: inhibitors of human UBC13 polyubiquitin chain formation | 330,000 compounds, 0.47% hits | AID 485273 | TR-FRET | inhibition, % at 20 µM; in the data active = inhibition above about 45%, passing the limit was not always enough; inconclusive = no clear call, values can overlap the other calls
Apaf1 inhib: human Apaf-1 inhibition | O14727 | reconstituted apoptosome caspase-3 activity, DEVD-Rh110 fluorescence | inhibition, % at 20 µM | AID 489030 | 330,000 compounds, 0.71% hits; active = inhibition of at least 40% at 20 µM;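 also: plate controls were DMSO wells for no effect and DEVD-CHO caspase inhibitor wells for full effect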
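Medium: Hepes buffer, pH 7.5 / System: biochemical Apaf-1 apoptosome reconstitution / Measured by: Rh110 fluorescence, excitation 480 nm, emission 540 nm / Times: compound with Apaf-1, dATP, procaspase-3 30 min, then 50 min reaction, room temperature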
Casp3 UBC13 ctr: caspase-3 inhibition (UBC13 counter-screen) | shares compounds with UBC13 polyUb | Recombinant caspase-3, Caspase-Glo 3/7 luminescence, 60 min | inhibition, % at 20 µM | 1,400 compounds, 4% hits;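 active = mean inhibition across replicates above about 26%, limit read from the data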;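 also: plate controls were DMSO with caspase-3 for no effect and DMSO wells lacking enzyme for full effect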
Target sequence (P42574 whole entry, looked up): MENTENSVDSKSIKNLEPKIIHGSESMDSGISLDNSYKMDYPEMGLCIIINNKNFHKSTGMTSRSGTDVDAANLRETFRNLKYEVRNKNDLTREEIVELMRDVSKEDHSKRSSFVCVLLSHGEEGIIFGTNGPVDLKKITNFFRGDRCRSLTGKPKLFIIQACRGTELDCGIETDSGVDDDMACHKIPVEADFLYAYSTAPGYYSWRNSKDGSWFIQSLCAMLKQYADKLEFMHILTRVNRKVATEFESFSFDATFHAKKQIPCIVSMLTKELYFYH
UBC13 confirm: human UBC13 polyubiquitin inhibition, confirmed; shares compounds with UBC13 polyUb; UBC13 polyubiquitination, TR-FRET, biochemical; inhibition, % at 10 µM; 1,400 compounds, 68% hits; in the data active = inhibition above about 45%; inconclusive = no clear call, values can overlap the other calls
Numbers without * were called inactive; i = inactive; ? = inconclusive; . = no result given.

SMILES	SENP8 block-1	SENP7 block	SENP8 block-2	SENP6 block	UBC13 polyUb	Apaf1 inhib	Casp3 UBC13 ctr	UBC13 confirm
CCC(=O)NC(=S)NNC(=O)c1ccc(OC)cc1	4	5	12	-7	81*	-7	-2	86*
CCCCn1nc(C(=O)N(C)Cc2nc3ccccc3c(=O)[nH]2)c2ccccc2c1=O	.	.	8	.	.	.	.	.
CNC(=O)c1c(NC(=O)c2cccc(N3C(=O)CCC3=O)c2)sc2c1CCC2	11	-6	-128	3	50*	-19	0	11
N#C/C(C(N)=O)=c1/ccc2c(c1)N1C3=C(CCCC3)CC3CCCCC31N=2 (stereo not drawn)	11	0	.	10	-83	18	.	.
Cc1ccc(S(=O)(=O)Nc2ccc(=O)n(Cc3ccc(Cl)c(Cl)c3)c2)cc1	9	-1	-46	5	-2	14	.	.
Cc1nc(NC(=S)NC(=O)c2ccco2)sc1C(=O)N(C)C	7	-1	11	-7	2	-3	.	.
O=C(C=Cc1cccs1)c1ccccc1	.	.	9	.	.	.	.	.
CCC1CCCCN1CCCNC(=O)C1CCN(c2ncnc3c2nc2n3CCCCC2)CC1 (stereo not drawn)	6	-4	6	-10	53*	9	-4	63*
COc1ccc(CN2C[C@@H](CO)O[C@@H](n3cnc4c(N5CCOCC5)ncnc43)C2)cc1	.	.	9	.	.	.	.	.
O=C(/C=C/[C@H]1O[C@@H](n2ccc(=O)[nH]c2=O)[C@H](O)[C@@H]1O)NCCN1CCOCC1	.	.	22	.	.	.	.	.
CCCC[C@@H]1CNCCN1CCc1cc(C(F)(F)F)cc(C(F)(F)F)c1	-13	-4	17	-16	55*	19	-1	37
CCCC[C@@H](CN[C@H](C)CNC)NCC1CCC(C(C)(C)C)CC1 (stereo partly drawn)	0	4	.	-10	61*	31	-2	14
CC(C)=CCc1c(-c2ccc(O)cc2O)oc2cc3c(c(O)c2c1=O)C=CC(C)(C)O3	3	-5	.	-9	50*	-1	0	2
Cc1ccc(C(=O)N/N=C\c2ccc(Br)o2)o1	-10	-31	-12	-8	-21	-16	.	.
COC(=O)c1c(NC(=O)c2nc3ccccc3s2)sc2c1CCN(C(C)=O)C2	0	2	-406	-9	104*	18	-2	94*
CCCc1ccc(OC(=O)c2cccs2)cc1	-4	42	16	32	0	-6	.	.
Nc1ccc(C2=Nc3cccc4cccc(c34)N2)cc1	.	.	11	.	.	.	.	.
C[C@@H]1O[C@@H](O[C@H]2[C@H](Oc3cc(O)c4c(c3)OC(c3ccc(O)cc3)CC4=O)O[C@H](CO)[C@@H](O)[C@@H]2O)[C@H](O)[C@H](O)[C@H]1O (stereo partly drawn)	-4	5	12	-5	97*	-8	-2	100*
O=C(Nc1ccc2nsnc2c1)c1cccs1	-8	2	-361	14	9	-6	.	.
CN1CCc2c(sc3c2C(=O)NC(c2cn(Cc4ccccc4)c4ccccc24)N3)C1 (stereo not drawn)	-3	1	-259	-2	51*	17	-2	64*
Cc1sc2nc(C(C)Nc3ccccc3N3CCOCC3)[nH]c(=O)c2c1C (stereo not drawn)	-6	-5	-82	-16	74*	2	-1	87*
CCn1c(SCC(=O)Nc2oc(C)c3c(C)n[nH]c(=O)c23)nc2sc(C)c(C)c2c1=O	4	-1	-14	-9	64*	31	-2	18
O=C(/C=C/c1ccc([N+](=O)[O-])cc1)N1CCN(c2ccccc2F)CC1	-4	1	18	-2	5	-9	.	.
O=C1NCCCc2c1oc1ccc(O)cc21	-14	-7	7	-21	-6	1	.	.
CC(C)C(=O)Nc1nc2cc3c(cc2s1)OCCO3	-1	27	22	33	8	-19	.	.
SMILES	SENP8 block-1	SENP7 block	SENP8 block-2	SENP6 block	UBC13 polyUb	Apaf1 inhib	Casp3 UBC13 ctr	UBC13 confirm
Cc1ccc(C)c(C(O)c2ncc(-c3cccc(C(F)(F)F)c3)[nH]2)c1 (stereo not drawn)	.	.	20	.	.	.	.	.
O=C(COC(=O)CCCCCN=C1NS(=O)(=O)c2ccccc21)Nc1ccc(Cl)c(Cl)c1	-5	6	15	0	49*	0	-6	39
O=C(OCc1nc2scc(-c3ccccc3)c2c(=O)[nH]1)c1cc([N+](=O)[O-])ccc1Cl	-11	-4	7	-6	46*	22	2	-3
CSCCC(c1nnnn1C1CCCCC1)N1CCN(C/C=C/c2ccccc2)CC1 (stereo not drawn)	.	.	14	.	.	.	.	.
Cc1ccc(C)c(N/C=C(\C#N)c2nc3ccccc3o2)c1	-5	-5	4	2	0	2	.	.
C#CCOCCOCCOCCNc1nc(N2CCN(C(=O)[C@H](CCCCN)n3cc([C@@H](N)C(C)CC)nn3)CC2)nc(N2CCN(C(=O)[C@H](Cc3ccc(O)cc3)n3cc([C@@H](N)CC(C)C)nn3)CC2)n1 (stereo partly drawn)	-1	0	32	7	57*	2	2	38
O=C1Nc2ccccc2N(O)N1c1cc(-c2ccccc2Cl)no1	-9	9	27	-47	3	10	.	.
CCOC(=O)[C@]12CCC=C1N(Cc1ccc(Cl)cc1Cl)C(=O)[C@H](CC(=O)N1CCC(c3ccccc3)CC1)C2	.	.	8	.	.	.	.	.
COc1ccc(COC(=O)CCCN=C2NS(=O)(=O)c3ccccc32)cc1F	.	.	18	.	.	.	.	.
CCOC(=O)c1c(NC(C)=O)sc2c(OCC(O)CNC(C)(C)C)c(Br)ccc12 (stereo not drawn)	-3	-2	-190	11	46*	13	-6	74*
Cc1cc2nc(NCCCO)n(CC(=O)c3cc(C(C)(C)C)c(O)c(C(C)(C)C)c3)c2cc1C	-10	2	14	-7	70*	27	1	49*
CCCCCCOc1ccc(/C(C)=N/NC2=NCCN2)cc1	-14	-5	21	-25	60*	38	-3	85*
CCc1nc2c(OCc3c(C)noc3C)cccn2c1N(C=O)Cc1ccccc1	.	.	1	.	.	.	.	.
